Data published in ChEMBL document CHEMBL1145446, “Phosphonated carbocyclic 2'-oxa-3'-azanucleosides as new antiretroviral agents” (J Med Chem, 2007).
Values after ≈ are worked out from the molar mass of the structure shown. Active and inactive are the calls of the source. No cut-off for these calls is given here.

Legend:
[1] = system: Human T-cell leukemia virus type I; assay: Antiviral activity against HTLV1 in human PBMC at 25 uM; assay type: functional, organism-based
In short: (§1)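 Fresh human PBMC cultures were given compound at 100, 25, 5 or 1 µM immediately before exposure to HTLV-1. Infection was read out as Tax/Rex viral mRNA expression by liquid hybridization assay 3 weeks after virus exposure.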

[2] = system: Human T-cell leukemia virus type I; assay: Antiviral activity against HTLV1 in human PBMC at 100 uM; assay type: functional, organism-based; in short: as §1
[3] = system: Human T-cell leukemia virus type I; assay: Antiviral activity against HTLV1 in human PBMC at 5 uM; assay type: functional, organism-based; in short: as §1
[4] = system: Human T-cell leukemia virus type I; assay: Antiviral activity against HTLV1 in human PBMC at 1 uM; assay type: functional, organism-based; in short: as §1
[5] = system: PBMC; assay: Cytotoxicity against PBMC after 1 week by trypan blue exclusion test; assay type: cell-based; details: human, 168 h
In short: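 Freshly separated PBMCs were cultured short-term with compound and interleukin 2, without other stimuli. Cell growth and death were assessed on day 7, and cytotoxicity was expressed as CC20.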

[6] = system: Human T-cell leukemia virus type I; assay: Antiviral activity against HTLV1 in human PBMC; assay type: functional; in short: as §1
[7] = system: Human T-cell leukemia virus type I; assay: Inhibition of HTLV1 reverse transcriptase
In short: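 Cell-free assay of HTLV-1 reverse transcriptase, with compounds activated by incubation with human PBMC crude extract. Reverse transcription was read out by RT-PCR using a 20-cycle amplification program.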

Structure (SMILES)	MIC [7] [nM]	Activity [1]	Activity [2]	Activity [3]	Activity [4]	CC20 [5] [µM]	GI25 [5] [µM]	MPC [6] [µM]
CCOP(=O)(CC1CC(n2cc(C)c(=O)[nH]c2=O)ON1C)OCC (stereo not given)	–	Active	Active	Active	Active	> 2048	817	1
CCOP(=O)(CC1CC(n2cc(F)c(=O)[nH]c2=O)ON1C)OCC (stereo not given)	–	Active	Active	Active	Active	> 2048	119	1
Cc1cn([C@H]2C[C@H](N=[N+]=[N-])[C@@H](CO)O2)c(=O)[nH]c1=O [ZIDOVUDINE]	4 (≈ 1.07 ng/mL)	Active	Active	Active	Active	1153	15	1

Continued, in another order:

MIC [7] [nM]	Structure (SMILES)	Activity [1]	Activity [2]	Activity [3]	Activity [4]	CC20 [5] [µM]	GI25 [5] [µM]	MPC [6] [µM]
8 (≈ 3.41 ng/mL)	CCOP(=O)(CC1CC(n2cc(Br)c(=O)[nH]c2=O)ON1C)OCC (racemic)	–	–	–	–	> 2048	215	>100
> 10000	CCOP(=O)(CC1CC(n2cnc3c(N)ncnc32)ON1C)OCC (racemic)	–	–	–	–	> 2048	121	>100
